Measurements published in ChEMBL document CHEMBL1914334, “Discovery and characterization of potent and selective 4-oxo-4-(5-(5-phenyl-1,2,4-oxadiazol-3-yl)indolin-1-yl)butanoic acids as S1P₁ agonists” (Bioorg Med Chem Lett, 2011).
One block for each molecule: values may come before it. The source made the active and inactive calls. No cut-off for these calls is given here.

Tests used:
[1] = biological target: T1, Sphingosine 1-phosphate receptor 1 (Homo sapiens, UniProt P21453); assay: Agonist activity at human S1P1 receptor expressed in HEK293 cells assessed as inhibition of forskolin-stimulated cAMP production after 1 hr by HTRF assay; assay type: functional, cell-based
T1 sequence (P21453 whole entry): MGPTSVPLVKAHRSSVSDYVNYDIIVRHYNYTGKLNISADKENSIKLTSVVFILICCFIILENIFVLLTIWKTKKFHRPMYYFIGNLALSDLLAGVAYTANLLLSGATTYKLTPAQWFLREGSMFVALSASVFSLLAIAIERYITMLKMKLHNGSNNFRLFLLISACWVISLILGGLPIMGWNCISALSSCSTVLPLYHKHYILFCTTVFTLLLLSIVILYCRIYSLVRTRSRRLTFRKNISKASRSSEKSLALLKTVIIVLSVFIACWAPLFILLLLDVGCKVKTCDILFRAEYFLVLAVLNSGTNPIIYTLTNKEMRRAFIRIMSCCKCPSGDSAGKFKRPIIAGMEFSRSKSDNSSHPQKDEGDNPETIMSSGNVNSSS
Summary of the method: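 Human S1P₁ cAMP HTRF read-out; each EC₅₀ is the mean of three or more replicates.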

[2] = biological target: T1, Sphingosine 1-phosphate receptor 1; assay: Agonist activity at recombinant human S1P1 receptor expressed in HEK293 cells after 2 hrs by beta-arrestin assay; assay type: functional, cell-based
Mus musculus [3] = assay: Immunomodulatory activity BALB/C mouse assessed as induction of lymphopenia at 0.3 to 3 mg/kg, po after 8 hrs; assay type: functional, organism-based
Summary of the method: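 Male BALB/c mice were dosed orally at 0.3, 1.0 or 3.0 mg/kg, or with vehicle (0.5% methylcellulose in water). Blood lymphocytes were followed over time post-dose (mean ± SD). Observed values were fitted with an indirect PK/PD model.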

[4] = Aqueous solubility of the compound; assay type: physicochemical; details: buffer
[5] = Half life in human; assay type: ADME, organism-based; details: in vivo
Mus musculus [6] = assay: Immunomodulatory activity BALB/C mouse assessed as induction of lymphopenia at 1 mg/kg, po after 5 hrs; assay type: functional, organism-based; design: dose 1 mg/kg
Summary of the method: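 Male BALB/c mice were given a single oral dose of 1.0 mg/kg or vehicle (0.5% methylcellulose). Blood lymphocytes were counted at one time point, 5 h post-dose, with n = 6 per dose group (mean ± SD). Lowering was judged relative to the vehicle group.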

- EC50 [1]: 1.1 nM
- EC50 [2]: 6.8 nM
SMILES: CC(C)Oc1ccc(-c2nc(-c3ccc4c(c3)CCN4C(=O)CCC(=O)O)no2)cc1C#N
- Activity (Mus musculus [3]): Active

- EC50 [1]: 1.63 nM
- solubility [4]: < 10 µg/mL
SMILES: N[C@@H](CC(=O)N1CCc2cc(-c3noc(-c4cc(C(F)(F)F)cc(C(F)(F)F)c4)n3)ccc21)C(=O)O

- half-life [5]: 144 h
SMILES: CCCCCCCCc1ccc(CCC(N)(CO)CO)cc1.Cl [FINGOLIMOD HYDROCHLORIDE]

- EC50 [1]: 1.2 nM
SMILES: O=C(O)CCc1nc2cc(-c3noc(-c4cc(C(F)(F)F)cc(C(F)(F)F)c4)n3)ccc2[nH]1
- Activity (Mus musculus [6]): inactive
